Calls of active or inactive are those of the source.
Key:
[1] = molecular target: Inhibitor of nuclear factor kappa-B kinase subunit epsilon (Homo sapiens) (UniProt Q14164); experiment: Inhibition of IKKe in human SKCO1 cells at 1 uM after 4 hrs using biotin labeled DIKPGNIMR probe by mass-spectrometric analysis relative to control; assay type: cell-based
[2] = molecular target: MAP/microtubule affinity-regulating kinase 3 (Homo sapiens) (UniProt P27448); experiment: Inhibition of MARK3 in human SKCO1 cells at 1 uM after 4 hrs using biotin labeled EVAIKIIDKTQLNPTSLQK probe by mass-spectrometric analysis relative to control; assay type: cell-based
[3] = molecular target: Serine/threonine-protein kinase TAO2 (Homo sapiens) (UniProt Q9UL54); experiment: Inhibition of TAO2 in human SKCO1 cells at 1 uM after 4 hrs using biotin labeled DVKAGNILLSEPGLVK probe by mass-spectrometric analysis relative to control; assay type: cell-based
Serine/threonine-protein kinase TAO2 (Homo sapiens), sequence (Q9UL54 whole entry, the tested form may be a part): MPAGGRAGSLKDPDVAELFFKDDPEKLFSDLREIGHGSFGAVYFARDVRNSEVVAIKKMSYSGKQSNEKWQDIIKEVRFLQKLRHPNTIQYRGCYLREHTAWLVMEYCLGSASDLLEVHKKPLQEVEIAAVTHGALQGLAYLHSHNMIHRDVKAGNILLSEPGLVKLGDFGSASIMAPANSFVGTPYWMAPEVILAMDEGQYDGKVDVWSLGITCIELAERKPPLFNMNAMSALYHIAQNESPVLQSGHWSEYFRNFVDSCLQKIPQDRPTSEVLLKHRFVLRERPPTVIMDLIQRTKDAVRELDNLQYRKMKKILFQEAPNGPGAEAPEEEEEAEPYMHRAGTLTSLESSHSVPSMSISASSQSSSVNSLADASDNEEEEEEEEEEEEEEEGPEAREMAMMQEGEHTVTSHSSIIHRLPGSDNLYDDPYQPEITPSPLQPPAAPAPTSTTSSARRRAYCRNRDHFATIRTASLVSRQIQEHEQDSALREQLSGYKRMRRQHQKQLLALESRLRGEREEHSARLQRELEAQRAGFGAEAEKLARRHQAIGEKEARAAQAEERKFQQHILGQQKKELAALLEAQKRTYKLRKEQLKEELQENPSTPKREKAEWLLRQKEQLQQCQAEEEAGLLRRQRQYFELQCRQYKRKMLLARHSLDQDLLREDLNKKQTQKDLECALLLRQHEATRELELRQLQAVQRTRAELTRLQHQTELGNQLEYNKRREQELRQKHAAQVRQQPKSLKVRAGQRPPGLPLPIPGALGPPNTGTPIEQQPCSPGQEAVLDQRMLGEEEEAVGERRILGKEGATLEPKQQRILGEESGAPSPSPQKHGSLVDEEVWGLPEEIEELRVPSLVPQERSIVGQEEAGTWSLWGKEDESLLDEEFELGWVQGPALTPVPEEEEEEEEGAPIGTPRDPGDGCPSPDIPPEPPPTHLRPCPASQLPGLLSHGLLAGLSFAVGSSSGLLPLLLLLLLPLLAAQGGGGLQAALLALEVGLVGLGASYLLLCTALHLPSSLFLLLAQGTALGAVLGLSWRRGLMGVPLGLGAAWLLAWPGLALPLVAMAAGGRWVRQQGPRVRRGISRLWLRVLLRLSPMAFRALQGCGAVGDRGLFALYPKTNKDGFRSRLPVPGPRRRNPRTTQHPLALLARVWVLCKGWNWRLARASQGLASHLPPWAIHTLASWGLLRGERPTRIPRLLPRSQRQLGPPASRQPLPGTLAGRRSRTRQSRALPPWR

[4] = molecular target: T1, Dual specificity mitogen-activated protein kinase kinase 5 (Homo sapiens) (UniProt Q13163); experiment: Inhibition of human MEK5 (98 to 448 residues) expressed in mammalian expression system assessed as enzyme activity at 1 uM by KINOMEScan assay relative to control; set-up: scale not given: the % may be the effect or the level left
T1 sequence (whole entry): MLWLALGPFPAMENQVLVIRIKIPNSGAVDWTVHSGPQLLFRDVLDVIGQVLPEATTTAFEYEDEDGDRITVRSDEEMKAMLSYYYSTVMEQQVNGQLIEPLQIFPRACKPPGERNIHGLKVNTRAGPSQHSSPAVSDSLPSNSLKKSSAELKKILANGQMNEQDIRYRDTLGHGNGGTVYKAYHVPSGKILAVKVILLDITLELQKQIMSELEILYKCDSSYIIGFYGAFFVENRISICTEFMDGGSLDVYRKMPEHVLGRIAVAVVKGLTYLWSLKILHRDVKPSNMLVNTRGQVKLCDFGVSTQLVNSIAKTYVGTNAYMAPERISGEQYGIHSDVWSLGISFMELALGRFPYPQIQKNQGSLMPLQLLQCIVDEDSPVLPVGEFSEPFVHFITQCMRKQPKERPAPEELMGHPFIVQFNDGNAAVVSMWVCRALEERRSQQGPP
In short: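 In vitro ATP-site competition binding assay across a panel of 456 kinases, with compound tested at 1 and 10 μM.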

[5] = molecular target: Cyclin-dependent kinase-like 2 (Homo sapiens) (UniProt Q92772); experiment: Inhibition of human CDKL2 (1 to 327 residues) expressed in bacterial expression system assessed as enzyme activity at 10 uM by KINOMEScan assay relative to control; set-up: scale not given: the % may be the effect or the level left
In short: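 In vitro ATP-site competition binding assay (KinomeScan) across a panel of 456 kinases. Compound was tested at 1 and 10 μM. The read-out is the binding inhibition score relative to control.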

[6] = molecular target: Tropomyosin alpha-3 chain (Homo sapiens) (UniProt P06753); experiment: Binding affinity to TPM3 in human NCI-H23 cells at 1 uM by mass spectrometry based pull down assay; assay type: cell-based
[7] = molecular target: Citrate synthase, mitochondrial (Homo sapiens) (UniProt O75390); experiment: Binding affinity to CS in human NCI-H23 cells at 1 uM by mass spectrometry based pull down assay; assay type: cell-based
Citrate synthase, mitochondrial (Homo sapiens), sequence (O75390 whole entry): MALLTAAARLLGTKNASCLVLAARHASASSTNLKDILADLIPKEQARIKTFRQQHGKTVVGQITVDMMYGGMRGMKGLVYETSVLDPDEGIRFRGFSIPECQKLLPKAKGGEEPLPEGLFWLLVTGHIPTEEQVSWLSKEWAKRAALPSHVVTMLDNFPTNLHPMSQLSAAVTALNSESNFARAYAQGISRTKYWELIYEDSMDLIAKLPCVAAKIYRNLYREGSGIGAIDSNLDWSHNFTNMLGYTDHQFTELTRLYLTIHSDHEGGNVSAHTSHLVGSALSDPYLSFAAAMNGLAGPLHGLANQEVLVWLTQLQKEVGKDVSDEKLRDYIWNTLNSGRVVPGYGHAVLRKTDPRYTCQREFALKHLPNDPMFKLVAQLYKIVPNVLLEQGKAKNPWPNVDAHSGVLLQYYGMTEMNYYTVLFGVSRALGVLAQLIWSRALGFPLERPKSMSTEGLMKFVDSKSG

[8] = molecular target: Small ribosomal subunit protein eS6 (Homo sapiens) (UniProt P62753); experiment: Binding affinity to RPS6 in human NCI-H23 cells at 1 uM by mass spectrometry based pull down assay; assay type: cell-based
[9] = molecular target: Calcyclin-binding protein (Homo sapiens) (UniProt Q9HB71); experiment: Binding affinity to CACYBP in human NCI-H23 cells at 1 uM by mass spectrometry based pull down assay; assay type: cell-based
[10] = molecular target: Tubulin alpha-1A chain (Homo sapiens) (UniProt Q71U36); experiment: Binding affinity to TUBA1A in human NCI-H23 cells at 1 uM by mass spectrometry based pull down assay; assay type: cell-based
Tubulin alpha-1A chain (Homo sapiens), sequence (Q71U36 whole entry, looked up): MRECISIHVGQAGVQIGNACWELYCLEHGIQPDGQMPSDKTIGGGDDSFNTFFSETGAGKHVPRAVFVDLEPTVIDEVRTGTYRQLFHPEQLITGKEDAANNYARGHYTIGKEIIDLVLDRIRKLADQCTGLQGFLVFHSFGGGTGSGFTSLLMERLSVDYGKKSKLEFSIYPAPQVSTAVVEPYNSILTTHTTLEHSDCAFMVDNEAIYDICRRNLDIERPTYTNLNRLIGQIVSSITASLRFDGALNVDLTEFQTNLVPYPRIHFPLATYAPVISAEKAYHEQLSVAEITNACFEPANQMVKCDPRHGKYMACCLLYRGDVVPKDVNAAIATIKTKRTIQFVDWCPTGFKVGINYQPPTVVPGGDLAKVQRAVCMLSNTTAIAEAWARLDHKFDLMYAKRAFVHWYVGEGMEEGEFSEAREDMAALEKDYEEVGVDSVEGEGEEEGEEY

NCI-H23 = experiment: Binding affinity to NDUFS7 in human NCI-H23 cells at 1 uM by mass spectrometry based pull down assay; assay type: cell-based
[11] = molecular target: Glutathione S-transferase kappa 1 (Homo sapiens) (UniProt Q9Y2Q3); experiment: Binding affinity to GSTK1 in human NCI-H23 cells at 1 uM by mass spectrometry based pull down assay; assay type: cell-based
Glutathione S-transferase kappa 1 (Homo sapiens), sequence (Q9Y2Q3 whole entry): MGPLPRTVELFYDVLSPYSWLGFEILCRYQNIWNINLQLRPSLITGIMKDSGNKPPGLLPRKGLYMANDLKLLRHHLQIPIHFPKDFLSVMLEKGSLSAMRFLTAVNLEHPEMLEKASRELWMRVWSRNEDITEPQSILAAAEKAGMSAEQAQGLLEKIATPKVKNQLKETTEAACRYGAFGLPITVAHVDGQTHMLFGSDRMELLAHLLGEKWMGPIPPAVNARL

[12] = molecular target: Coatomer subunit beta (Homo sapiens) (UniProt P53618); experiment: Binding affinity to COPB1 in human NCI-H23 cells at 1 uM by mass spectrometry based pull down assay; assay type: cell-based
[13] = molecular target: Proteasome Macropain subunit MB1 (Homo sapiens) (UniProt P28074); experiment: Binding affinity to PSMB5 in human NCI-H23 cells at 1 uM by mass spectrometry based pull down assay; assay type: cell-based
Proteasome Macropain subunit MB1 (Homo sapiens), sequence (P28074 whole entry): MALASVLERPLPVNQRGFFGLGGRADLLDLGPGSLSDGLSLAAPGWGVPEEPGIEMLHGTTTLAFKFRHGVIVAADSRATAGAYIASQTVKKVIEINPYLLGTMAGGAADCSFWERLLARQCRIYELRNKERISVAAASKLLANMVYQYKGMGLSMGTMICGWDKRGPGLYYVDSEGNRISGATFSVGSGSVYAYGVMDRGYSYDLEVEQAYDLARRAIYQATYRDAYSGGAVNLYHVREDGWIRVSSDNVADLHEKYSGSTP

[14] = molecular target: Interleukin-1 receptor-associated kinase 1 (Homo sapiens) (UniProt P51617); experiment: Binding affinity to IRAK1 in human NCI-H23 cells at 1 uM by mass spectrometry based pull down assay; assay type: cell-based
[15] = molecular target: V-type proton ATPase subunit B, brain isoform (Homo sapiens) (UniProt P21281); experiment: Binding affinity to ATP6V1B2 in human NCI-H23 cells at 1 uM by mass spectrometry based pull down assay; assay type: cell-based
V-type proton ATPase subunit B, brain isoform (Homo sapiens), sequence (P21281 whole entry, canonical isoform): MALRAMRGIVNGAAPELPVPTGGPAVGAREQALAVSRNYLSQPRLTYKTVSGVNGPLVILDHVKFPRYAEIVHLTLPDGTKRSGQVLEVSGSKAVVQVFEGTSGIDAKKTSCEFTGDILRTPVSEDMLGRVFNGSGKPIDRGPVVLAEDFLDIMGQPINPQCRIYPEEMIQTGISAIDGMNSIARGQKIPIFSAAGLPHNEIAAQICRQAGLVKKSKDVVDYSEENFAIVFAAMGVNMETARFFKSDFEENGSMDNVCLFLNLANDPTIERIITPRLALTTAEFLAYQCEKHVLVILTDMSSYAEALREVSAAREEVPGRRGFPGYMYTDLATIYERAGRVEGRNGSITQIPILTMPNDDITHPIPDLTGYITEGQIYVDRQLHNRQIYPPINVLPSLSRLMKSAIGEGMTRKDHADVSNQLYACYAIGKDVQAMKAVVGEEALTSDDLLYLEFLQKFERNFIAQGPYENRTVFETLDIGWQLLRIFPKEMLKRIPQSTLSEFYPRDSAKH

[16] = molecular target: Histone H3.2 (Homo sapiens) (UniProt Q71DI3); experiment: Binding affinity to HIST2H3A in human NCI-H23 cells at 1 uM by mass spectrometry based pull down assay; assay type: cell-based
[17] = molecular target: TGF-beta-activated kinase 1 and MAP3K7-binding protein 2 (Homo sapiens) (UniProt Q9NYJ8); experiment: Binding affinity to TAB2 in human NCI-H23 cells at 1 uM by mass spectrometry based pull down assay; assay type: cell-based
[18] = molecular target: Heterogeneous nuclear ribonucleoprotein H2 (Homo sapiens) (UniProt P55795); experiment: Binding affinity to HNRNPH2 in human NCI-H358 cells at 1 uM by mass spectrometry based pull down assay; assay type: cell-based
[19] = molecular target: N-acetyl-D-glucosamine kinase (Homo sapiens) (UniProt Q9UJ70); experiment: Binding affinity to NAGK in human NCI-H358 cells at 1 uM by mass spectrometry based pull down assay; assay type: cell-based
N-acetyl-D-glucosamine kinase (Homo sapiens), sequence (Q9UJ70 whole entry): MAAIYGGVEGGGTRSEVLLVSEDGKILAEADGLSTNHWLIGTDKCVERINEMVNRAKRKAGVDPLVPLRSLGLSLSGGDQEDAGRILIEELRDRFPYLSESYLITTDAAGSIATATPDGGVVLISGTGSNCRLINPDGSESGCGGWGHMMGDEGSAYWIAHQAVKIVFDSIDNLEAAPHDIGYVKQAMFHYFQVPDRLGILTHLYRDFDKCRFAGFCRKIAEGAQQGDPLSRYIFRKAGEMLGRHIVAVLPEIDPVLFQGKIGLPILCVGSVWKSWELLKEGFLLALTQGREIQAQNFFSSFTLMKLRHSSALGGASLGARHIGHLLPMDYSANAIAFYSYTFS

[20] = molecular target: ATP-dependent 6-phosphofructokinase, liver type (Homo sapiens) (UniProt P17858); experiment: Binding affinity to PFKL in human NCI-H358 cells at 1 uM by mass spectrometry based pull down assay; assay type: cell-based
ATP-dependent 6-phosphofructokinase, liver type (Homo sapiens), sequence (P17858 whole entry): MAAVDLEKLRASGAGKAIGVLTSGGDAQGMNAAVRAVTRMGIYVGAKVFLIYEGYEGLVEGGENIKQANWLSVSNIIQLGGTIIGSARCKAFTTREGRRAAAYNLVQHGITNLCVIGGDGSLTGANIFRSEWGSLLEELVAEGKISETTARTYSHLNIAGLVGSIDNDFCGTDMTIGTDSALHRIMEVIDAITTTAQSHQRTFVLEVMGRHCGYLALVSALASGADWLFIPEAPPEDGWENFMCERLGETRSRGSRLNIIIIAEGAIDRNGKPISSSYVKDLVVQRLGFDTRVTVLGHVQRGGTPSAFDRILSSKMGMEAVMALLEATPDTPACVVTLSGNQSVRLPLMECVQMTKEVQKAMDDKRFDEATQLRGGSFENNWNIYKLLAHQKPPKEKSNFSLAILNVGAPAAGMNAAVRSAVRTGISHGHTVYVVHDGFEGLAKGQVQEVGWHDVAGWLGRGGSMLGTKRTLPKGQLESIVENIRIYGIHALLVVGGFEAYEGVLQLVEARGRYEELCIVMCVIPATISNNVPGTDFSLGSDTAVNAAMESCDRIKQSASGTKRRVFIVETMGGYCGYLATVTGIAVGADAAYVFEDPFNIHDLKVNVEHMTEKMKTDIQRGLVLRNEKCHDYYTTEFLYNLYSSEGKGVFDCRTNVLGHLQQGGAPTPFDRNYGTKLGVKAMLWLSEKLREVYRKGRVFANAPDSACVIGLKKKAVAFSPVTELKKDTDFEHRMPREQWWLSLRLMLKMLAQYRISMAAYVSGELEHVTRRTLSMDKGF

[21] = molecular target: Cyclin-G-associated kinase (Homo sapiens) (UniProt O14976); experiment: Binding affinity to GAK in human NCI-H358 cells at 1 uM by mass spectrometry based pull down assay; assay type: cell-based
[22] = molecular target: Amidophosphoribosyltransferase (Homo sapiens) (UniProt Q06203); experiment: Binding affinity to PPAT in human NCI-H358 cells at 1 uM by mass spectrometry based pull down assay; assay type: cell-based
Amidophosphoribosyltransferase (Homo sapiens), sequence (Q06203 whole entry): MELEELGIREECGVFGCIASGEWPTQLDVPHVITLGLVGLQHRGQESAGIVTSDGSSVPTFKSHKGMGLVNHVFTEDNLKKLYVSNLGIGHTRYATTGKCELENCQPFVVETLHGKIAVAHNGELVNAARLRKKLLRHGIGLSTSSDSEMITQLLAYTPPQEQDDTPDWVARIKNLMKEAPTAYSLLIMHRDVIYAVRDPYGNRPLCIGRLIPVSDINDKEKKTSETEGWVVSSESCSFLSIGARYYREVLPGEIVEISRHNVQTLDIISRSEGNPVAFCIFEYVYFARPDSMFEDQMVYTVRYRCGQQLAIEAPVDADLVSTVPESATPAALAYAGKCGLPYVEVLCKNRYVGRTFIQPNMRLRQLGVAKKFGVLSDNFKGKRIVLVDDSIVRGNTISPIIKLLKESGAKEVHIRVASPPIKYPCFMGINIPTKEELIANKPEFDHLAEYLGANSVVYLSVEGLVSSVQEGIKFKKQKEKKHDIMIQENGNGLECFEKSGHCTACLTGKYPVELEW

[23] = molecular target: Dual specificity mitogen-activated protein kinase kinase 1 (Homo sapiens) (UniProt Q02750); experiment: Binding affinity to MAP2K1 in human NCI-H358 cells at 1 uM by mass spectrometry based pull down assay; assay type: cell-based
[24] = molecular target: Aminoacyl tRNA synthase complex-interacting multifunctional protein 1 (Homo sapiens) (UniProt Q12904); experiment: Binding affinity to AIMP1 in human NCI-H358 cells at 1 uM by mass spectrometry based pull down assay; assay type: cell-based
In short: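 NCI-H23 or NCI-H358 cells were grown and lysed. Lysates were incubated overnight at 4 °C with 1 μM biotinylated covalent probe or DMSO, then pulled down on streptavidin beads. Proteins were run on polyacrylamide gels and stained with Coomassie. Bands were excised, digested and identified by mass spectrometry.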

Vinculin (Homo sapiens) = Vinculin (Homo sapiens) (UniProt P18206); experiment: Binding affinity to VCL in human NCI-H358 cells at 1 uM by mass spectrometry based pull down assay; assay type: cell-based

C=CC(=O)Nc1ccccc1Nc1nc(Nc2ccc(N3CCN(C)CC3)cc2)ncc1Cl
8.6%: inhibition [2]
59.3%: inhibition [1]

COc1cc(O)c2c(c1)/C=C/C[C@H](O)[C@H](O)C(=O)/C=C\C[C@H](C)OC2=O
-2.5%: inhibition [3]
0.2%: Activity [4]
8.6%: Activity [5]

C=CC(=O)Nc1ccccc1Nc1nc(Nc2ccc(N3CCN(CCOCCOCCOCCNC(=O)CCCC[C@@H]4SC[C@@H]5NC(=O)N[C@@H]54)CC3)cc2)ncc1Cl
active: Activity [6] | Activity [7] | Activity [8] | Activity [9] | Activity [10] | Activity (NCI-H23) | Activity [11] | Activity [12] | Activity [13] | Activity [14] | Activity [15] | Activity [16] | Activity [17] | Activity [18] | Activity [19] | Activity [20] | Activity [21] | Activity [22] | Activity [23] | Activity [24] | Activity (Vinculin (Homo sapiens))
